# H69AR inhibit = growth inhibitors of human H69AR lung tumor cells. H69AR lung tumor viability, ATP luminescence, 72 h; active compounds read low. viability, % at 10 µM. actives 6% (n = 85,000). AID 598;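 active means viability at or below 40%; inactive means viability above 40%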;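 further: multidrug resistant small cell line overexpressing MRP-1 efflux transporter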
# Jurkat viability = cytotoxicity toward Jurkat cells | Jurkat E6.1 viability, ATP luminescence, 48 h | inhibition, % at 4 µM | actives 1.2% (n = 56,000) | AID 463;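 active means inhibition above the mean inhibition of all tested compounds plus 3 SD, cut at about 28% in these data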
# HUVEC inhibit = blocks proliferation of human endothelial cells; HUVEC proliferation, CellTiter-Glo luminescence, 72 h; active compounds read low; viability, % at 10 µM (by protocol); actives 1.1% (n = 86,000); AID 648;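 active means viability at or below 30%; inactive means viability above 30%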
# Fibroblast inh = blocks proliferation of human lung fibroblasts | LL 47 human lung fibroblast viability, ATP luminescence; active compounds read low | viability, % at 10 µM | actives 1.1% (n = 85,000);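 active means viability at or below 50% in the single dose screen; inactive means viability above 50%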;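 further: compound exposure lasted 72 h before the ATP readout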
#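 Test system: LL 47 human lung fibroblasts / Incubation: 72 h compound exposure at 37 °C after overnight plating / Technique: luminescent ATP detection, CellTiter-Glo / Compound dosing: 0.1% DMSO in all compound wells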
# Numbers stand for hits; i = inactive; nt = not tested or not shown. Most compounds without a hit are left out; they make up all but 6.4% or so of the library.
SMILES,H69AR inhibit,Jurkat viability,HUVEC inhibit,Fibroblast inh
O=c1ccc(/C=C/c2ccccc2)nn1Cc1ccccc1Cl,i,nt,i,i
O=C(Nc1nc2ccccc2[nH]1)c1ccccc1,32,nt,i,i
CCOC(=O)c1c(NC(=O)CSc2nc(C)cc(C)c2C#N)sc(C(C)=O)c1C,19,i,i,i
CCc1c(C)c(C#N)c2nc3ccccc3n2c1NCC1CCCO1 (configuration not stated),31.6,nt,i,i
COc1ccc(Cl)cc1NC(=O)C(C)N1CCN(C/C=C/c2ccccc2)CC1 (configuration not stated),40,nt,i,i
Cc1cc(C)c2nc(-c3ccccn3)cc(C(=O)Nc3cc(C)on3)c2c1,34,i,i,i
CC(NC(=O)c1cc(-c2ccc(Br)cc2)on1)c1ccccc1 (configuration not stated),22,i,i,i
CCOc1cccc(NC(=O)C2CC(=O)N(C)C(=Nc3cccc(F)c3)S2)c1 (configuration not stated),nt,i,nt,nt
CC1CC(C)CN(C(=O)c2ccc3c(=O)n(Cc4ccc5c(c4)OCO5)c(=S)[nH]c3c2)C1 (configuration not stated),i,nt,i,i
Cc1ccc(OCC(=O)Sc2ccc(C)cc2)cc1,16.9,nt,i,i
Cc1ccc(C2(C(F)(F)F)NC(=O)N3CCN=C3S2)cc1 (configuration not stated),22.2,i,i,i
CC(C)(C)c1ccc(C(=O)Nc2ccc(NC(=O)c3ccco3)cc2)cc1,33,nt,i,28
CC1C(O)=C(c2nc3ccccc3[nH]2)C(=N)N1c1ccccc1 (configuration not stated),22,i,i,i
Cc1nc(CSc2nc3[nH]ncc3c(=O)n2-c2ccccc2)cs1,i,i,i,i
CCN(CC)S(=O)(=O)c1ccc2[nH]cc(C(=O)NCCN3CCCCCC3)c(=O)c2c1,i,i,i,i
Cc1cc(C(=O)Nc2sc3c(c2C#N)CCC(C)C3)cs1 (configuration not stated),19,i,i,i
Cc1ccc(Nc2nc(N)nc(CN3CCN(c4ccccc4)CC3)n2)cc1Cl,i,i,i,i
COc1ccc(-c2cn3c(C)c(C(=O)N4CCN(c5ccc(OC)cc5)CC4)sc3n2)cc1,i,i,i,i
O=C(CSc1nc2ccc(Cl)cc2[nH]1)NCc1ccco1,i,i,i,i
Cc1cc(C)c(S(=O)(=O)N(CC(=O)O)CC(=O)O)c(C)c1,i,nt,i,i
CCN(CC)C(=O)CSc1nc(N)c2c3c(sc2n1)CC(C)CC3 (configuration not stated),37.2,nt,i,i
O=C(Nc1ccccc1)c1cccc(-c2nnc(-c3ccccc3)o2)c1,25.9,i,18.7,i
CC(=O)Nc1ccc(S(=O)(=O)NC2(C(F)(F)F)NC(=O)N(C3CCCCC3)C2=O)cc1 (configuration not stated),i,nt,i,i
COC(=O)c1sccc1NC(=O)c1ccc2c(c1)OCO2,38.8,nt,i,28.8
O=C(Nc1nc2ccccc2n1CCN1CCOCC1)c1cn(-c2ccccc2)nc1-c1ccccc1,19.2,i,i,i
SMILES,H69AR inhibit,Jurkat viability,HUVEC inhibit,Fibroblast inh
Cc1ccc(-n2nc3c([n+]2[O-])CCc2c-3no[n+]2[O-])cc1,38,i,i,i
Cc1cc(C)nc(-n2nc(C)cc2NC(=O)CN2CCC(C)CC2)n1,9.5,nt,i,i
CCc1nnc(NC(=O)CSc2nnc(-c3ccc(O)cc3)n2-c2ccccc2)s1,i,i,i,i
CCn1c(O)c(C=Nc2ccccc2)n(-c2ccccc2)c1=S,i,nt,i,i
COc1ccc(-c2nc(C(N)=O)c3[nH]c(=O)n(-c4ccccc4OC)c3n2)c(OC)c1,30.7,i,i,i
O=C(Nc1cc(S(=O)(=O)N2CCOCC2)ccc1Cl)C(=O)c1c(-c2ccccc2)cc2ccccn12,i,nt,i,i
CCOC(=O)c1sc2nc(C(C)C)c3c(c2c1N)CC(C)(C)OC3,i,nt,i,47.6
c1ccc(-c2nnc(Cn3c4ccccc4c4nc5ccccc5nc43)o2)cc1,11,i,i,i
COc1cccc(NC(=O)Cc2nnc(SCCOc3ccccc3)n2C)c1,i,i,i,i
Cn1c(/C(C#N)=C(\O)COc2ccc3ccccc3c2)nc2ccccc21,12.2,i,i,i
CCOCCCNC(=O)C1CCCCN1S(=O)(=O)c1ccc(F)cc1 (configuration not stated),nt,i,i,i
CCCc1nnc(NC(=O)c2c(O)c3cccc4c3n(c2=O)CC4)s1,18,i,i,i
CCCn1c(NCc2c[nH]c3ccccc23)nc2ccccc21,i,nt,i,i
O=C1c2ccsc2SCCN1Cc1c(Cl)cccc1Cl,i,nt,i,i
CCCc1nn(-c2cc(Cl)ccc2OC)c2c1C(=O)CC(C)(C)C2,21.8,nt,i,i
Cc1ccc(OCc2nc(C#N)c(NCCCn3ccnc3)o2)cc1,i,i,i,i
O=C(c1ccc(Br)o1)N1CCN(c2ccc3nnc(-c4ccccc4)n3n2)CC1,i,i,i,i
CC1CCCCC1NS(=O)(=O)c1ccc(S(=O)(=O)NCc2ccncc2)cc1 (configuration not stated),i,92,i,i
CCOC(=O)c1sc(NC(=O)CSc2nc(C)cc(C)n2)c(C#N)c1C,i,nt,i,i
O=C(Nc1cccc(-c2nnc(-c3ccccc3)o2)c1)C1CCCCC1,19.0,i,i,i
O=C(CSc1nc2c(c(=O)n1-c1ccc(Cl)cc1)SCC2)Nc1nccs1,20.2,nt,i,i
COc1ccc(C2=CC(c3ccc(Cl)cc3)n3cnnc3N2)cc1OC (configuration not stated),i,nt,i,i
COCC(=O)Nc1nc2ccccc2s1,i,nt,i,i
Cc1ccc(C2CC2C(=O)NNC(=S)Nc2cccc(C)c2)cc1 (configuration not stated),i,nt,i,i
COC(=O)Oc1nsnc1N1CCOCC1,2.7,i,i,i
SMILES,H69AR inhibit,Jurkat viability,HUVEC inhibit,Fibroblast inh
Cn1c(NC(=O)c2ccco2)cc(=O)n(C)c1=O,24,i,i,i
N#Cc1c(NC(=O)c2cccnc2)sc2c1CCC2,21,nt,i,i
CCN(CC)S(=O)(=O)c1ccc2oc(C(=O)NC(C)C)c(C)c2c1,29.2,nt,i,i
CCc1ccc(NC2=NC(C(=O)NC3CCCCC3)CC(=O)N2)cc1 (configuration not stated),i,i,i,i
N#Cc1c(NC(=O)CCC(=O)O)sc2c1CCCC2,i,nt,i,i
O=C1c2ccccc2C(=O)c2c1ccc1c(=O)n(C3CCCCC3)[nH]c21,36.0,nt,3.2,nt
COc1cc(C2CC(=O)c3c([nH]c(C(=O)OCCOC(C)C)c3C)C2)cc(OC)c1OC (configuration not stated),nt,43.3,nt,nt
Cc1[nH]c2ccc(CNS(=O)(=O)c3ccc(S(=O)(=O)N4CCOCC4)cc3)cc2c1C,i,nt,i,i
CCOC(=O)C1=C(CSCc2ccccc2)NC(=O)NC1c1cc(C)ccc1C (configuration not stated),32,nt,i,i
CCN(CC)Cc1c(O)ccc2c([N+](=O)[O-])c(C)n(-c3ccc(OC)cc3)c12,39,nt,i,i
Cc1cc(Cl)ccc1OCc1nc(-c2ccc(O)cc2)n[nH]1,22,i,i,i
Cc1cc(NC(=O)CN2CCOCC2)n(-c2nc3ccccc3s2)n1,i,nt,i,i
Cn1c(-c2c(N)n(CCCc3ccccc3)c3nc4ccccc4nc23)nc2ccccc21,23,nt,i,i
Cc1ccc(N2CC(C(=O)Nc3nccs3)CC2=O)cc1Cl (configuration not stated),i,nt,17.2,28.6
O=C(COC(=O)Cc1cn2ccsc2n1)Nc1nc2ccccc2s1,7.2,i,i,i
CCOC(=O)N1CCN(C(=O)CSCC(=O)Nc2nc(-c3ccc(OC)cc3)cs2)CC1,i,i,i,i
CS(=O)(=O)c1ccc(Sc2nc3ccccc3[nH]2)c([N+](=O)[O-])c1,1.1,nt,i,i
